The values below come from ChEMBL document CHEMBL1131610, “3-Deoxy-D-myo-inositol 1-phosphate, 1-phosphonate, and ether lipid analogues as inhibitors of phosphatidylinositol-3-kinase signaling and cancer cell growth” (J Med Chem, 1998).

Data set [1] in a line: Inhibition of bovine brain Phosphatidylinositol 3-kinase. More on the design: species or system Bos taurus.
The test system of data set [2] is HT-29. Nature of the data set: Inhibition of HT-29 colon carcinoma cell proliferation after continuous 7-day exposure. Type of data set: functional, cell-based. The note with it: Homo sapiens, HT-29, 168 h. The procedure, abridged:
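HT-29 colon carcinoma cells were grown as colonies in soft agarose with continuous 7-day drug exposure, and inhibition of colony formation was scored.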

Data set [3] concerns Phosphoinositide specific phospholipase C (Bos taurus). In words: In vitro inhibitory activity against bovine Phosphoinositide specific phospholipase C (PI-PLC); N/A= not active, with <20% inhibition at 100 uM.
Data set [4] is described as follows: Inhibition of bovine brain Phosphatidylinositol 3-kinase (inactive). Details: species or system Bos taurus; call rule not given here.
Data set [5] relates to Mus musculus. Nature of the data set: In vivo antitumor activity in mice implanted subcutaneously with HT-29 human colon adenocarcinoma cells at a dose of 250 mg/kg (qd 4-7), injected intraperitoneally and evaluated for %T/C. Type of data set: functional. The procedure, abridged:
(§1)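 scid mice were implanted subcutaneously with 10⁷ HT-29 human colon adenocarcinoma cells, 8 mice per group. Beginning 4 days after inoculation, each mouse got 4 daily intraperitoneal injections (days 4–7) of compound suspended in 3% EtOH, 3% Tween 20, 0.9% NaCl. Tumor volume was measured with calipers on day 10 and reported as mean with SE. T/C (%) is treated versus control volume, and significance was tested by Student's test.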

A short description of data set [6]: In vivo antitumor activity in mice implanted with human colon adenocarcinoma cells at a dose of 500 mg/kg (qd 4-7), injected intraperitoneally and evaluated for tumor volume on day 10; Lethal. Details: dose 500 mg/kg, route intraperitoneal. Type of data set: organism-based. The note with it: mouse, ip.
Data set [7] deals with Mus musculus. In words: In vivo antitumor activity in mice implanted with human colon adenocarcinoma cells at a dose of 250 mg/kg (qd 4-7), injected intraperitoneally and evaluated for tumor volume on day 10. Type of data set: functional. The conditions noted are these: route intraperitoneal. The procedure, abridged: as §1
Data set [8] has as its system Mus musculus. Nature of the data set: In vivo antitumor activity in mice implanted with human colon adenocarcinoma cells at a dose of 50 mg/kg (qd 4-7), injected intraperitoneally and evaluated for tumor volume on day 10. Type of data set: functional. The conditions noted are these: route intraperitoneal. The procedure, abridged:
as §1

For data set [9], the system named is Mus musculus. Nature of the data set: In vivo antitumor activity in mice implanted subcutaneously with 10^7 HT-29 human colon adenocarcinoma cells at a dose of 50 mg/kg (qd 4-7), injected intraperitoneally and evaluated for %T/C. Type of data set: functional. The gist of the method:
as §1

The subject of data set [10] is Mus musculus. Nature of the data set: In vivo antitumor activity in mice implanted with human colon adenocarcinoma cells at a dose of 150 mg/kg (qd 4-7), injected intraperitoneally and evaluated for %T/C. Type of data set: functional. The note with it: route intraperitoneal. The gist of the method: as §1
Data set [11] has as its system Mus musculus. Nature of the data set: In vivo antitumor activity in mice implanted with human colon adenocarcinoma cells at a dose of 100 mg/kg (qd 4-7), injected intraperitoneally and evaluated for tumor volume on day 10. Type of data set: functional. The conditions noted are these: route intraperitoneal. The procedure, abridged: as §1
Data set [12] has as its system Mus musculus. In words: In vivo antitumor activity in mice implanted with human colon adenocarcinoma cells at a dose of 150 mg/kg (qd 4-7), injected intraperitoneally and evaluated for tumor volume on day 10. Type of data set: functional. The conditions noted are these: route intraperitoneal. The procedure, abridged: as §1
Data set [13] relates to Mus musculus. In words: In vivo antitumor activity in mice implanted subcutaneously with 10^7 HT-29 human colon adenocarcinoma cells at a dose of 100 mg/kg (qd 4-7), injected intraperitoneally and evaluated for %T/C. Type of data set: functional. The gist of the method: as §1

As for `CCCCCCCCCCCCCCCCCCOC[C@H](CCP(=O)(O)O[C@H]1[C@@H](O)[C@@H](O)[C@H](O)C[C@H]1O)OC`, the IC50 (usually the midpoint of a concentration-inhibition curve) in data set [1] came out at 5.3 µM; in data set [2], 45 µM.
For `CCCCCCCCCCCCCCCC(=O)OC[C@H](CCP(=O)(O)O[C@H]1[C@@H](O)[C@@H](O)[C@H](O)C[C@H]1O)OC(=O)CCCCCCCCCCCCCCC`, the results for the IC50 entry in data set [3], in data set [4] and in data set [2] were “Not Active”, “Not Active” and 10 µM, respectively.
In the case of `CCCCCCCCCCCCCCCC(=O)OC[C@H](COP(=O)(O)O[C@H]1[C@@H](O)[C@@H](O)[C@H](O)C[C@H]1O)OC(=O)CCCCCCCCCCCCCCC`, the values for the IC50 in data set [1] and in data set [2] were above 250 µM and 35 µM, respectively. In data set [5], the T/C (as a rule, the result in the treated group divided by that in the control group, in per cent) was 111.1%. Also, the Tumor volume entry in data set [6] was “Lethal”; in data set [7] it was 0.3 cm*3.
With `CCCCCCCCCCCCCCCC(=O)OC[C@H](COP(=O)(O)O[C@@H]1[C@H](O)[C@@H](F)[C@@H](O)[C@H](O)[C@@H]1O)OC(=O)CCCCCCCCCCCCCCC`, the figures for the IC50 in data set [1] and in data set [2] were 30 µM and 37 µM, respectively.
With `CCCCCCCCCCCCCCCCCCOC[C@H](COP(=O)(O)O[C@H]1[C@@H](O)[C@@H](O)[C@H](O)C[C@H]1O)OC`, the values for the IC50 in data set [1] and in data set [2] were 2.5 µM and 2.1 µM, respectively. Further, the Tumor volume in [8] worked out at 0.28 cm*3; in data set [11], 0.32 cm*3; in data set [12], 0.09 cm*3. Further, the values for the T/C in [9], in [10] and in [13] were 103.7%, 33.3% and 118%, respectively.
